Experimental data as given in ChEMBL document CHEMBL1134765, “Synthesis of 4-alkoxy-2-phenylquinoline derivatives as potent antiplatelet agents” (Bioorg Med Chem Lett, 2001).

How the values were obtained:
Type in all cases: functional
Homo sapiens [1] = species: Homo sapiens; experiment: In vitro inhibitory activity of compound 100 (ug/ml) on platelet aggregation induced by AA
Outline: (§1)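 Platelets were preincubated with test sample or 0.5% DMSO vehicle at 37 °C for 1 min. Aggregation was then triggered by one inducer: thrombin 0.1 U/mL, arachidonic acid 100, collagen 10, or PAF 2 ng/mL. Read-out was percent aggregation, reported as mean±SE with n=3–6.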

Homo sapiens [2] = species: Homo sapiens; experiment: In vitro inhibitory activity of compound 100 (ug/ml) on platelet aggregation induced by PAF; outline: as §1
Homo sapiens [3] = species: Homo sapiens; experiment: In vitro inhibitory activity of compound 100 (ug/ml) on platelet aggregation induced by collagen; outline: as §1
Homo sapiens [4] = species: Homo sapiens; experiment: In vitro inhibitory activity of compound 100 (ug/ml) on platelet aggregation induced by thrombin; outline: as §1
Homo sapiens [5] = species: Homo sapiens; experiment: In vitro inhibitory activity of compound 2 (ug/ml) on platelet aggregation induced by AA; outline: as §1
Homo sapiens [6] = species: Homo sapiens; experiment: In vitro inhibitory activity of compound 2 (ug/ml) on platelet aggregation induced by collagen; outline: as §1
Homo sapiens [7] = species: Homo sapiens; experiment: In vitro inhibitory activity of compound 5 (ug/ml) on platelet aggregation induced by AA; outline: as §1
Homo sapiens [8] = species: Homo sapiens; experiment: In vitro inhibitory activity of compound 5 (ug/ml) on platelet aggregation induced by collagen; outline: as §1
Homo sapiens [9] = species: Homo sapiens; experiment: In vitro inhibitory activity of control on platelet aggregation induced by AA; outline: as §1
Homo sapiens [10] = species: Homo sapiens; experiment: In vitro inhibitory activity of control on platelet aggregation induced by PAF; outline: as §1
Homo sapiens [11] = species: Homo sapiens; experiment: In vitro inhibitory activity of control on platelet aggregation induced by collagen; outline: as §1
Homo sapiens [12] = species: Homo sapiens; experiment: In vitro inhibitory activity of control on platelet aggregation induced by thrombin; outline: as §1
Homo sapiens [13] = species: Homo sapiens; experiment: In vitro inhibitory activity of compound on platelet aggregation induced by collagen; outline: as §1
Homo sapiens [14] = species: Homo sapiens; experiment: In vitro inhibitory activity on platelet aggregation induced by arachidonic acid (AA)
Outline: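 Platelets were preincubated 1 min at 37 °C with test sample or 0.5% DMSO. Aggregation was then triggered with arachidonic acid 100. Aspirin and indomethacin served as positive controls.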

Homo sapiens [15] = species: Homo sapiens; experiment: In vitro inhibitory activity of compound 0.1 (ug/ml) on platelet aggregation induced by collagen; outline: as §1
Homo sapiens [16] = species: Homo sapiens; experiment: In vitro inhibitory activity of compound 0.2 (ug/ml) on platelet aggregation induced by AA; outline: as §1
Homo sapiens [17] = species: Homo sapiens; experiment: In vitro inhibitory activity of compound 0.2 (ug/ml) on platelet aggregation induced by collagen; outline: as §1
Homo sapiens [18] = species: Homo sapiens; experiment: In vitro inhibitory activity of compound 0.5 (ug/ml) on platelet aggregation induced by collagen; outline: as §1
Homo sapiens [19] = species: Homo sapiens; experiment: In vitro inhibitory activity of compound 1 (ug/ml) on platelet aggregation induced by collagen; outline: as §1
Homo sapiens [20] = species: Homo sapiens; experiment: In vitro inhibitory activity of compound 10 (ug/ml) on platelet aggregation induced by collagen; outline: as §1
Homo sapiens [21] = species: Homo sapiens; experiment: In vitro inhibitory activity of compound 1 (ug/ml) on platelet aggregation induced by AA; outline: as §1
Homo sapiens [22] = species: Homo sapiens; experiment: In vitro inhibitory activity of compound 0.5 (ug/ml) on platelet aggregation induced by AA; outline: as §1
Homo sapiens [23] = species: Homo sapiens; experiment: In vitro inhibitory activity of compound 20 (ug/ml) on platelet aggregation induced by PAF; outline: as §1
Homo sapiens [24] = species: Homo sapiens; experiment: In vitro inhibitory activity of compound 50 (ug/ml) on platelet aggregation induced by PAF; outline: as §1
Homo sapiens [25] = species: Homo sapiens; experiment: In vitro inhibitory activity of compound 0.1 (ug/ml) on platelet aggregation induced by AA; outline: as §1
Homo sapiens [26] = species: Homo sapiens; experiment: Potent antiplatelet activity was evaluated

`CCOc1cc(-c2ccccc2)nc2ccccc12` gave an Aggregation (Homo sapiens [1]) of 0%, an Aggregation (Homo sapiens [2]) of 63.8% and an Aggregation (Homo sapiens [3]) of 0%. It also gave an Aggregation (Homo sapiens [4]) of 80%, an Aggregation (Homo sapiens [5]) of 1.7% and an Aggregation (Homo sapiens [6]) of 28.4%. It also gave an Aggregation (Homo sapiens [7]) of 0%, an Aggregation (Homo sapiens [8]) of 15.9% and an Aggregation (Homo sapiens [9]) of 90.9%. The Aggregation (Homo sapiens [10]) was 92%, the Aggregation (Homo sapiens [11]) was 89.2% and the Aggregation (Homo sapiens [12]) was 92.5%. It also gave an IC50 (Homo sapiens [13]) of 3.61 µM, an IC50 (Homo sapiens [14]) of 2.01 µM and an Aggregation (Homo sapiens [15]) of 85.9%. The Aggregation (Homo sapiens [16]) was 86.4%, the Aggregation (Homo sapiens [17]) was 78.5% and the Aggregation (Homo sapiens [18]) was 43.5%. It also gave an Aggregation (Homo sapiens [19]) of 36.3%, an Aggregation (Homo sapiens [20]) of 5.9% and an Aggregation (Homo sapiens [21]) of 4.3%. The Aggregation (Homo sapiens [22]) was 23.1%.
Compound `COc1cc(-c2ccccc2)nc2ccccc12` has an Aggregation (Homo sapiens [1]) of 0%, an Aggregation (Homo sapiens [2]) of 0% and an Aggregation (Homo sapiens [3]) of 0%. It also gave an Aggregation (Homo sapiens [4]) of 56.8%, an Aggregation (Homo sapiens [5]) of 0% and an Aggregation (Homo sapiens [6]) of 9.4%. For the same compound, the Aggregation (Homo sapiens [23]) was 87.2%, the Aggregation (Homo sapiens [8]) was 0% and the Aggregation (Homo sapiens [24]) was 65.8%. The Aggregation (Homo sapiens [9]) was 90.9%, the Aggregation (Homo sapiens [10]) was 92% and the Aggregation (Homo sapiens [11]) was 89.2%. For the same compound, the Aggregation (Homo sapiens [12]) was 92.5%, the IC50 (Homo sapiens [13]) was 1.7 µM and the IC50 (Homo sapiens [14]) was 2.13 µM. The Aggregation (Homo sapiens [25]) was 90.8%, the Aggregation (Homo sapiens [16]) was 86% and the Aggregation (Homo sapiens [19]) was 18.5%. For the same compound, the Aggregation (Homo sapiens [21]) was 9.3% and the Aggregation (Homo sapiens [22]) was 53.4%.
In the case of `CCOC(=O)CCCOc1cc(-c2ccccc2)nc2cccc(CC)c12`, the IC50 (Homo sapiens [14]) is reported as 1.54 µM.
With `CCOC(=O)CCCCOc1cc(-c2ccccc2)nc2cccc(CC)c12` the IC50 (Homo sapiens [14]) was 0.53 µM.
Compound `CCc1cccc2nc(-c3ccccc3)cc(O)c12` has an IC50 (Homo sapiens [26]) of 0.15 µM.
`CCc1cccc2nc(-c3ccccc3)cc(OC)c12` showed an IC50 (Homo sapiens [14]) of 0.08 µM.
Compound `O=C(O)COc1cc(-c2ccccc2)nc2ccccc12` has an IC50 (Homo sapiens [14]) of 35.6 µM.
Work on `CCOc1cc(-c2ccccc2)nc2cc(CC)ccc12` yielded an IC50 (Homo sapiens [14]) of 3.97 µM.
In the case of `CCNC(=O)COc1cc(-c2ccccc2)nc2cccc(CC)c12`, the IC50 (Homo sapiens [14]) is reported as 0.6 µM.
Work on `CCc1cccc2c1c(=O)cc(-c1ccccc1)n2C` yielded an IC50 (Homo sapiens [14]) of 30 µM.
With `CCOC(=O)COc1cc(-c2ccccc2)nc2ccccc12` the IC50 (Homo sapiens [14]) was 13.9 µM.
With `CCOC(=O)COc1cc(-c2ccccc2)nc2cccc(CC)c12` the IC50 (Homo sapiens [14]) was 0.78 µM.
Compound `CCOc1cc(-c2ccccc2)nc2cccc(CC)c12` has an IC50 (Homo sapiens [14]) of 0.14 µM.
`CCc1cccc2nc(-c3ccccc3)cc(OCC(=O)NC)c12` was tested, and the IC50 (Homo sapiens [14]) was 1.88 µM.
`CC(=O)Oc1ccccc1C(=O)O` [ASPIRIN] was tested, and the IC50 (Homo sapiens [14]) was 20 µM.
Compound `COc1ccc2c(c1)c(CC(=O)O)c(C)n2C(=O)c1ccc(Cl)cc1` [INDOMETHACIN] has an IC50 (Homo sapiens [14]) of 0.25 µM.
